# pIC50: −log10 of the molar value.
# Assays:
# [1] = system: quiescent IMR-90 immortalized human fibroblasts; experiment: IMR-90 cytotoxicity assay; type: cell-based; settings: IMR-90, read-out: IC50(cell line) IMR-90
# Procedure, shortened: (§1)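 Cell viability assays, run on proliferating tumour lines and on quiescent IMR-90 immortalized human fibroblasts, gave IC50 values. Cell preparation and sample handling were automated. The automation protocol changed between the earlier and the later test series.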
# HCT-116 (colon cancer) [2] = experiment: proliferative cell growth inhibition assay, HCT-116; type: cell-based; settings: Homo sapiens, HCT-116, read-out: IC50(cell line) HCT-116
# Procedure, shortened: as §1
# [3] = system: wide range of cancer cell lines; settings: initially reported; cited from earlier work
# HCT-116 (colon cancer) [4] = experiment: cell viability assay, HCT-116; type: cell-based; settings: Homo sapiens, HCT-116, read-out: IC50(HCT-116)
# Procedure, shortened: as §1
# [5] = system: H522-T1 (nonsmall cell lung cancer); experiment: proliferative cell growth inhibition assay, H522-T1; type: cell-based; settings: H522-T1, read-out: IC50(cell line) H522-T1
# Procedure, shortened: as §1
# A2058 (melanoma) = experiment: proliferative cell growth inhibition assay, A2058; type: cell-based; settings: Homo sapiens, A2058, read-out: IC50(cell line) A2058
# Procedure, shortened: as §1
compound,measurement,setting,value
"C=C(C)CC(OC)[C@H](O)C(=O)N[C@@H](OC)[C@@H]1C[C@@H](O)C(C)(C)[C@@H](C[C@H](O)[C@@H](C)[C@H]2Cc3c(C)c(O)cc(O)c3C(=O)O2)O1 (single isomer, unassigned; (+)) [compound 1, (+)-irciniastatin A]",pIC50,[1],7.57
same,pIC50,HCT-116 (colon cancer) [2],8.40
same,differential activities against cancer cell lines,[3],> 10000 fold
same,pIC50,HCT-116 (colon cancer) [4],9.70
same,pIC50,[5],9.00
same,pIC50,A2058 (melanoma),9.40

# — PMC4782725 (The Journal of Organic Chemistry, 2016)
